Source: ChEMBL document CHEMBL3785077 (J Med Chem, 2016)
The source made the active and inactive calls. The calls are words filed in the database; no cut-off is given here.

Experiments:
[1] = biological target: T1, Cholinesterase (Equus caballus, UniProt P81908); test: Inhibition of equine serum butyrylcholinesterase using […] as substrate preincubated for 4.5 mins followed by substrate addition measured after 2.5 mins by Ellman's spectrophotometric method
Procedure, shortened: (§1)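 Ellman assay at 25 °C in phosphate buffer pH 8.0. Enzyme (AChE from human erythrocytes, BChE from equine or human serum; 2.5 units/mL stock with 2 mg/mL BSA) and DTNB (0.3 mM in assay) preincubated with compound from ethanol stocks (1 nM−1 mM in assay). Acetyl- or butyrylthiocholine added (452 μM in assay), absorbance at 412 nm after 2.5 min. Ethanol control, triplicates, IC50 from activity vs log concentration.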

[2] = biological target: T2, Acetylcholinesterase (Homo sapiens, UniProt P22303); test: Inhibition of human acetylcholinesterase using […] as substrate at 500 uM preincubated for 4.5 mins followed by substrate addition measured after 2.5 mins by Ellman's spectrophotometric method
T2 sequence (P22303 whole entry): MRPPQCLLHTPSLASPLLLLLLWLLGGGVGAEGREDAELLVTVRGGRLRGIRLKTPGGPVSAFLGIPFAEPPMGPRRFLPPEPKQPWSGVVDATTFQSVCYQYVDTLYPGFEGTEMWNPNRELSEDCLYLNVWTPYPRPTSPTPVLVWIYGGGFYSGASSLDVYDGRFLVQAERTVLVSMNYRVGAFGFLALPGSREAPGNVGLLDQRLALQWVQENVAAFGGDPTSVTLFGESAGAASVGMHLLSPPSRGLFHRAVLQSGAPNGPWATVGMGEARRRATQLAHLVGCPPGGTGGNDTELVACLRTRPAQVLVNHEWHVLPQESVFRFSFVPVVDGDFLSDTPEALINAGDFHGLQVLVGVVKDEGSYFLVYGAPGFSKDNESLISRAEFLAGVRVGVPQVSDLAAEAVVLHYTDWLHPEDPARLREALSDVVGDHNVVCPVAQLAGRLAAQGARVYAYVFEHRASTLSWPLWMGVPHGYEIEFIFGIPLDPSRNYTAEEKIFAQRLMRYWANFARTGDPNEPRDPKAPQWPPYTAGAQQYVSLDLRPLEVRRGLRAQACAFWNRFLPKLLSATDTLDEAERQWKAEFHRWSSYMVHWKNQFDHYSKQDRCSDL

[3] = biological target: Cholinesterase (Equus caballus) (UniProt P81908); test: Pseudo-irreversible inhibition of equine serum butyrylcholinesterase assessed as carbamoylation rate of inhibitor from reversible enzyme inhibitor complex to carbamoylated enzyme using p-nitrophenyl butyrate as substrate preincubated for 5 to 40 mins followed by substrate addition by double reciprocal plot analysis
Chain of Cholinesterase (Equus caballus) (P81908 whole entry): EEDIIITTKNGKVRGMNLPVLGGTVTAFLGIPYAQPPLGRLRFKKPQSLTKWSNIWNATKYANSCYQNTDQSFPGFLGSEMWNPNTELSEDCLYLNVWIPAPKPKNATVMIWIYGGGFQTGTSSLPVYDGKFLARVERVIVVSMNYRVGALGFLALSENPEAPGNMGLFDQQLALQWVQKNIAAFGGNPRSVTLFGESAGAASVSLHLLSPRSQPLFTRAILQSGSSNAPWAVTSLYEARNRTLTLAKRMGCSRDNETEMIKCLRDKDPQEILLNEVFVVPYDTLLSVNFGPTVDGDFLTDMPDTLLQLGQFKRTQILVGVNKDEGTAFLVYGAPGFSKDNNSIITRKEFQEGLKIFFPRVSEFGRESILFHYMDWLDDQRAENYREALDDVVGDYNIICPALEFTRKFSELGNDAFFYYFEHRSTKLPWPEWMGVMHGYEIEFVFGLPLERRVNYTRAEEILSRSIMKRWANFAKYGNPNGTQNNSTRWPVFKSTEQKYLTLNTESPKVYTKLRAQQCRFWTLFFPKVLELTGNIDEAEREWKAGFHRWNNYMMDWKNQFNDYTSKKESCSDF

[4] = biological target: Cholinesterase (Equus caballus) (UniProt P81908); test: Pseudo-irreversible inhibition of equine serum butyrylcholinesterase assessed as decarbamoylation rate using […] as substrate preincubated for 1 hr followed by 1000 fold dilution
Procedure, shortened: (§2)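 Enzyme incubated 1 h with inhibitor at a fully inhibiting concentration, then diluted 1:1000 in assay buffer. Activity measured by Ellman assay at various times after dilution, with uninhibited enzyme treated the same way as control. First-order fit of activity recovery gives k4.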

[5] = biological target: Cholinesterase (Equus caballus) (UniProt P81908); test: (§3) Pseudo-irreversible inhibition of equine serum butyrylcholinesterase assessed as apparent affinity between enzyme and inhibitor at equilibrium state using p-nitrophenyl butyrate as substrate preincubated for 5 to 40 mins followed by substrate addition by double reciprocal plot analysis
[6] = system: HT-22; test: Neuroprotective activity against glutamate-induced oxycytotic cell death in mouse HT22 cells assessed as cell viability at 5 to 25 uM after 24 hrs by MTT assay; type: functional, cell-based
Procedure, shortened: (§4)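 Murine hippocampal HT-22 cells in high-glucose DMEM with 10% heat-inactivated FCS, 37 °C, 5% CO2. […] MTT 3 h, SDS lysis, absorbance at 560 nm, viability as % of untreated cells.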

[7] = Neurotoxicity against mouse HT22 cells assessed as cell viability up to 10 uM after 24 hrs by MTT assay; type: toxicity, cell-based, HT-22; settings: read-out: Activity; procedure, shortened: as §4
[8] = biological target: T1, Cholinesterase; test: Inhibition of equine serum butyrylcholinesterase using […] as substrate preincubated for 30 mins followed by substrate addition measured after 2.5 mins by Ellman's spectrophotometric method
Procedure, shortened: as §1, with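 “assay).” for “assay). Acetyl- or butyrylthiocholine added (452 μM in assay), absorbance at 412 nm after 2.5 min.”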

[9] = biological target: Cholinesterase (Equus caballus) (UniProt P81908); test: Pseudo-irreversible inhibition of equine serum butyrylcholinesterase assessed as half life for carbamoylated enzyme using […] as substrate preincubated for 1 hr followed by 1000 fold dilution; procedure, shortened: as §2
[10] = biological target: T2, Acetylcholinesterase; test: Inhibition of human acetylcholinesterase using […] as substrate at 100 uM preincubated for 4.5 mins followed by substrate addition measured after 2.5 mins by Ellman's spectrophotometric method
[11] = Antioxidant activity assessed as trolox equivalents of AAPH radical scavenging activity preincubated for 15 mins followed by AAPH addition measured every 60 secs for 90 mins by ORAC assay; type: physicochemical; settings: 1.5 h
Procedure, shortened: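 ORAC-FL: compound (1−5 μM) with fluorescein (300 nM final) in 75 mM phosphate buffer pH 7.4, 15 min at 37 °C, then AAPH (12 mM final). Fluorescence read every 60 s for 90 min (ex 485/em 535 nm). […] Samples in quadruplicate, ≥4 independent runs.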

[12] = biological target: Cholinesterase (Equus caballus) (UniProt P81908); test: as §3, with “assessed as ratio of carbamoylation rate of inhibitor to apparent affinity” for “assessed as apparent affinity”
[13] = Neurotoxicity against mouse HT22 cells assessed as decrease in cell viability at 25 uM after 24 hrs by MTT assay; type: toxicity, cell-based; settings: ht-22, 24 h; procedure, shortened: as §4
[14] = biological target: T2, Acetylcholinesterase; test: Inhibition of human acetylcholinesterase using […] as substrate at 10 uM preincubated for 4.5 mins followed by substrate addition measured after 2.5 mins by Ellman's spectrophotometric method
[15] = biological target: T2, Acetylcholinesterase; test: Inhibition of human acetylcholinesterase using […] as substrate preincubated for 30 mins followed by substrate addition measured after 2.5 mins by Ellman's spectrophotometric method
Procedure, shortened: as §1, with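 “assay).” for “assay). Acetyl- or butyrylthiocholine added (452 μM in assay), absorbance at 412 nm after 2.5 min.”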

[16] = biological target: Cholinesterase (Homo sapiens, UniProt P06276); test: Inhibition of human butyrylcholinesterase using […] as substrate preincubated for 30 mins followed by substrate addition measured after 2.5 mins by Ellman's spectrophotometric method; procedure, shortened: as §1
Chain of Cholinesterase (Homo sapiens, UniProt P06276) (P06276 whole entry): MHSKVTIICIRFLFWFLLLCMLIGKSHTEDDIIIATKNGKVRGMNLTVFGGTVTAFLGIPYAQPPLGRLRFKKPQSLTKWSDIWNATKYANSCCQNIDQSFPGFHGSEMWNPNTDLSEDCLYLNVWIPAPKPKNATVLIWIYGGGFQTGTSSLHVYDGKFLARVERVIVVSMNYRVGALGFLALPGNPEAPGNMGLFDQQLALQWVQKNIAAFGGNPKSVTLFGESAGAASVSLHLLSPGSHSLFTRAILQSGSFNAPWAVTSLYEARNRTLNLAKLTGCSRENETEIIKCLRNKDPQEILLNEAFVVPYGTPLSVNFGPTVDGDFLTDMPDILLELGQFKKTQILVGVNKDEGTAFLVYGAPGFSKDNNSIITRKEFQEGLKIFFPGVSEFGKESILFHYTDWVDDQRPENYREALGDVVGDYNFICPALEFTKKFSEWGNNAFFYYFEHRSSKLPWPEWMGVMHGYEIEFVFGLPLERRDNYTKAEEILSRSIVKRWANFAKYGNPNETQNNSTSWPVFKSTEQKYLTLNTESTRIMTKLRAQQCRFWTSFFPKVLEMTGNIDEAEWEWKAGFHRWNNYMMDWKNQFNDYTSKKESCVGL

[17] = biological target: T2, Acetylcholinesterase; test: Inhibition of human acetylcholinesterase using […] as substrate at 50 uM preincubated for 4.5 mins followed by substrate addition measured after 2.5 mins by Ellman's spectrophotometric method
[18] = system: HT-22; test: Neuroprotective activity against glutamate-induced oxycytotic cell death in mouse HT22 cells assessed as cell viability at 25 uM after 24 hrs by MTT assay; type: functional, cell-based
Procedure, shortened: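 Murine hippocampal HT-22 cells in high-glucose DMEM with 10% heat-inactivated FCS, 37 °C, 5% CO2. MTT (4 mg/mL in PBS, diluted 1:10 in medium) for 3 h, lysis in 10% SDS pH 4.1, absorbance 560 nm; viability as % of untreated cells.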

[19] = Neurotoxicity against mouse HT22 cells assessed as cell viability at 1 and 5 uM after 24 hrs by MTT assay; type: toxicity, cell-based; settings: ht-22, 24 h
Procedure, shortened: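 HT-22 murine hippocampal cells grown in high-glucose DMEM plus 10% heat-inactivated FCS at 37 °C, 5% CO2. After 24 h culture in plates, treated 24 h with compound (DMSO ≤0.1% final) without glutamate. Viability read by MTT (3 h), SDS lysis buffer pH 4.1, absorbance at 560 nm, given as percent of untreated control.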

[20] = system: HT-22; test: Neuroprotective activity against glutamate-induced oxycytotic cell death in mouse HT22 cells assessed as cell viability at 5 uM after 24 hrs by MTT assay; type: functional, cell-based
Procedure, shortened: (§5)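 Murine hippocampal HT-22 cells in high-glucose DMEM with 10% heat-inactivated FCS, 37 °C, 5% CO2. […] MTT (4 mg/mL in PBS, diluted 1:10 in medium) for 3 h, lysis in 10% SDS pH 4.1, absorbance 560 nm; viability as % of untreated cells.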

[21] = system: HT-22; test: Neuroprotective activity against glutamate-induced oxycytotic cell death in mouse HT22 cells assessed as cell viability at 1 uM after 24 hrs by MTT assay; type: functional, cell-based; procedure, shortened: as §5
[22] = biological target: T2, Acetylcholinesterase; test: Inhibition of human acetylcholinesterase using […] as substrate preincubated for 4.5 mins followed by substrate addition measured after 2.5 mins by Ellman's spectrophotometric method; procedure, shortened: as §1

T1 sequence (P81908 whole entry): as the sequence (P81908 whole entry) above

CN1Cc2cc(O)ccc2N(C)C1c1ccsc1 (stereo not given)
IC50 [1]: 194 µM | inhibition [2]: 52%

CNC(=O)Oc1ccc2c(c1)[C@]1(C)CCN(C)[C@@H]1N2C
K [3]: 0.3 min⁻¹ | K [4]: 0.25 h⁻¹ | K [5]: 280 nM

CCCCCCCNC(=O)Oc1ccc2c(c1)CN(C)C(c1ccccc1)N2C (stereo not given)
Activity [6]: Active | K [3]: 0.13 min⁻¹ | viability at 24 h [7]: > 80% | IC50 [8]: 106 nM | T1/2 [9]: 5 h | inhibition [10]: 4% | Activity [11]: 0.2 equiv | K [4]: 0.14 h⁻¹ | K [5]: 226 nM | Ratio [12]: 0.57 µM⁻¹ min⁻¹

CCCCCCCNC(=O)Oc1ccc2c(c1)CN(Cc1ccccc1)C(c1ccccc1)N2C (stereo not given)
Activity [6]: Active | viability at 24 h [7]: > 80% | IC50 [8]: 34 nM | Activity [11]: 1.7 equiv | Activity [13]: Non-toxic | inhibition [14]: 17%

COc1cccc(C2N(C)Cc3cc(O)ccc3N2C)c1 (stereo not given)
IC50 [1]: 7.8 µM | inhibition [2]: 61%

CCCCCCCNC(=O)Oc1ccc2c(c1)CN(C)C(c1cc[nH]c1)N2C (stereo not given)
IC50 [8]: 23 nM | IC50 [15]: 852 nM

CCCCCCCNC(=O)Oc1ccc2c(c1)CN(C)C(c1cccs1)N2C (stereo not given)
Activity [6]: Active | K [3]: 0.14 min⁻¹ | viability at 24 h [7]: > 80% | IC50 [8]: 14 nM | T1/2 [9]: 5 h | inhibition [10]: 0% | Activity [11]: 0.2 equiv | K [4]: 0.14 h⁻¹ | K [5]: 14.3 nM | IC50 [16]: 13 nM | Ratio [12]: 9.79 µM⁻¹ min⁻¹

CN1Cc2cc(O)ccc2N(C)C1c1ccc2ccccc2c1 (stereo not given)
IC50 [1]: 16.5 µM | inhibition [17]: 9%

CN1c2ccc(O)cc2CN(Cc2ccccc2)C1c1ccccc1 (stereo not given)
Activity [18]: inactive | IC50 [1]: 14.8 µM | Activity [19]: Non-toxic | Activity [20]: Active | Activity [21]: Active | Activity [11]: 3.9 equiv | inhibition [17]: 16%

COc1ccc(C2N(C)Cc3cc(O)ccc3N2C)cc1 (stereo not given)
Activity [18]: inactive | IC50 [1]: 39.5 µM | Activity [19]: Non-toxic | Activity [20]: Active | IC50 [22]: 104 µM | Activity [11]: 3.7 equiv

CN1Cc2cc(O)ccc2N(C)C1c1ccccc1Cl (stereo not given)
IC50 [1]: 56 µM | inhibition [2]: 60%

CN1Cc2cc(O)ccc2N(C)C1c1ccccc1 (stereo not given)
IC50 [1]: 39.9 µM | Activity [19]: Non-toxic | Activity [20]: Active | IC50 [22]: 327 µM | Activity [11]: 3 equiv

CCCCCCCNC(=O)Oc1ccc2c(c1)CN(C)C(c1ccc(OC)cc1)N2C (stereo not given)
Activity [6]: Active | K [3]: 0.24 min⁻¹ | viability at 24 h [7]: > 80% | IC50 [8]: 875 nM | inhibition [10]: 14% | Activity [11]: 0.5 equiv | K [5]: 1200 nM | Ratio [12]: 0.2 µM⁻¹ min⁻¹

Oc1ccc2nc(-c3ccccc3)ncc2c1
IC50 [1]: 98.1 µM | inhibition [2]: 20%

CN1Cc2cc(O)ccc2N(C)C1c1cccnc1 (stereo not given)
IC50 [1]: 70.7 µM | inhibition [2]: 61%

CCCCCCCNC(=O)Oc1ccc2c(c1)CN(C)C(c1ccc(F)cc1)N2C (stereo not given)
K [3]: 0.14 min⁻¹ | IC50 [8]: 44 nM | IC50 [15]: 1610 nM | K [5]: 24.5 nM | Ratio [12]: 5.71 µM⁻¹ min⁻¹

CN1Cc2cc(O)ccc2N(C)C1c1cccs1 (stereo not given)
IC50 [1]: 63.2 µM | Activity [19]: Non-toxic | Activity [20]: Active | IC50 [22]: 226 µM | Activity [11]: 3.4 equiv

CCCCCCCNC(=O)Oc1ccc2c(c1)CN(C)C(c1cccc3ccccc13)N2C (stereo not given)
K [3]: 0.03 min⁻¹ | IC50 [8]: 36200 nM | inhibition [14]: 8% | K [5]: 15.6 nM | Ratio [12]: 1.92 µM⁻¹ min⁻¹
